Reference: the array DNA melting data of Ke et al. (doi:10.1101/2024.01.08.574731)

Columns and labels:
[1] = folding enthalpy; higher = less favourable; fluorescence melt of hairpins on a sequencing array, two-state fit; details: sodium 0.088 M
Procedure, shortened: (§1)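 Hairpins were imaged by Cy3 fluorescence on a sequenced MiSeq flow cell with annealed Cy3 and quencher oligos, in 50 mM Na-HEPES pH 8.0, 25 mM NaCl, in 2.5 °C steps up to 60 °C. Bootstrapped two-state fits of normalised signals gave melting temperature and folding enthalpy. Four replicates were combined by inverse variance, and fitted temperatures were raised by 9.35 °C to match UV melts.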

[2] = melting temperature; fluorescence melt of hairpins on a sequencing array, two-state fit, raised by 9.35 °C to match UV melts; details: sodium 0.088 M
Procedure, shortened: as §1

Sequence | folding enthalpy [1] | Tm [2]
GGCGGAGGAAACTTCGCC ((((.((....)).)))) | -49.2 kcal/mol | 59 °C
GCGTCCGAAAGGAATCGC ((((((....)))..))) | -22.6 kcal/mol | 47.8 °C
GATCTCTGGGAGATC ((((((...)))))) | -34.7 kcal/mol | 53.6 °C
CGATCCGGAAACGGCTCG (((.(((....))).))) | -28.7 kcal/mol | 48.1 °C
GATCTCCCCTGAGATC ((((((....)))))) | -45.1 kcal/mol | 51.6 °C
GCCAGCGAAAGCTCCGGC ((((((....)))..))) | -19.9 kcal/mol | 44.5 °C
GGTAAGACGAAAGTCACC (((..(((....)))))) | -16.2 kcal/mol | 39.3 °C
GAGCTTGGAAACAGGCTC ((((.((....)).)))) | -45 kcal/mol | 49.3 °C
GCGACGTCGAAAGACCGC (((..(((....)))))) | -25.4 kcal/mol | 50.6 °C
GTTGACGGAAACGTTAGC (.(.(((....))).).) | -7.85 kcal/mol | 29.9 °C
GATCCTGTGAGGATC ((((((...)))))) | -32.3 kcal/mol | 53.3 °C
GATCGGCTTCCCGATC ((((((....)))))) | -35.5 kcal/mol | 56.4 °C
GTCACTGGAAACGGTGAC (((((.(....).))))) | -47.5 kcal/mol | 52.7 °C
GCGGGGCGAAAGCACTGC ((.(.((....)).).)) | -24.7 kcal/mol | 65.5 °C
GCAGCTGCGAAAGCATGC (((..(((....)))))) | -11.6 kcal/mol | 45.1 °C
GCGCACGAAAGTGCCGC ((((((....))).))) | -17.5 kcal/mol | 62 °C
GAGCCCGAAAGGGTCCTC ((((((....)))..))) | -13.2 kcal/mol | 42.5 °C
GAGGCCGAAAGGCTGCTC ((((((....)))..))) | -12.1 kcal/mol | 45.9 °C
GAATAAGGAAACTTGTTC (((.(((....))).))) | -17 kcal/mol | 29.6 °C
GCGACTGCGAAAGCACGC (((..(((....)))))) | -15.3 kcal/mol | 48.8 °C
GGGGACGAAAGTCTGCCC ((((((....)))..))) | -14.4 kcal/mol | 44.1 °C
GCGTGTGGACGC ((((....)))) | -13.9 kcal/mol | 53.9 °C
GCACGCGAAAGCGAGTGC ((((((....)))..))) | -21.1 kcal/mol | 59.5 °C

Sequence | folding enthalpy [1] | Tm [2]
AATCTGAAAAGATT (((((....))))) | -13.1 kcal/mol | 34.7 °C
GAAAGGCGAAAGCCATTC (((.(((....))).))) | -16.5 kcal/mol | 41.4 °C
GCCTAGGGAAACCTGGGC (((.(((....))).))) | -38.3 kcal/mol | 55.1 °C
GCGCTACCGAAAGGTCGC (((..(((....)))))) | -30.8 kcal/mol | 51.4 °C
GATCAAACGTTGATC ((((((...)))))) | -28.1 kcal/mol | 39.5 °C
GACACTGGAAACAGTACC (..((((....))))..) | -13 kcal/mol | 24.2 °C
GATCGATGGGTCGATC ((((((....)))))) | -39.7 kcal/mol | 57.5 °C
GACCTTGAAAAAGGTC ((((((....)))))) | -33.4 kcal/mol | 56.8 °C
GGCCAACGAAAGTTTGCC (((.(((....))).))) | -45.6 kcal/mol | 50.7 °C
GTTATGCCGAAAGGCAAC (((..(((....)))))) | -7.54 kcal/mol | 33 °C
GCCACCGAAAGGTTCGGC ((((((....)))..))) | -16.8 kcal/mol | 46.5 °C
GGACTGGGAAACCAGTTC (.(((((....))))).) | -28.6 kcal/mol | 50.6 °C
GATGTGCGAAAGCAGATC (((.(((....))).))) | -32.7 kcal/mol | 52.5 °C
GCAGTGGAAACACTGC ((((((....)))))) | -32.9 kcal/mol | 68.5 °C
GATCTTCATTAAGATC ((((((....)))))) | -35.4 kcal/mol | 41.5 °C
GCGGGTGGAAACGTCCGC ((((..(....)..)))) | -32 kcal/mol | 53 °C
GCTAGTGGAAACACTAAC (.(((((....))))).) | -15.2 kcal/mol | 32.5 °C
GATCATCCCCATGATC ((((((....)))))) | -34.9 kcal/mol | 46.2 °C
GCACTGGGAAACCAATGC (((.(((....))).))) | -30.1 kcal/mol | 40.3 °C
GCTACGCGAAAGCGATGC ((..(((....)))..)) | -18.3 kcal/mol | 50 °C
GTCTACGAAAGTAGAGAC ((((((....)))..))) | -12.8 kcal/mol | 40.1 °C
GGAGATGGAAACGTCTCC (((((.(....).))))) | -36.9 kcal/mol | 49.5 °C
GTAAGCGAAAGCTATAC ((((((....))).))) | -14.9 kcal/mol | 33.8 °C

Sequence | folding enthalpy [1] | Tm [2]
GGTCACGAAAGTGCAACC ((((((....)))..))) | -15.9 kcal/mol | 38.6 °C
GAGGACCGAAAGGTACTC (((.(((....))).))) | -33.4 kcal/mol | 64.9 °C
GTAATTCGAAAGAATAC (((.(((....)))))) | -15.2 kcal/mol | 32 °C
GCCGTGCGAAAGCAGGC (((.(((....)))))) | -23.7 kcal/mol | 68.2 °C
GTTGAACGAAAGTTGAAC (((.(((....))).))) | -25.9 kcal/mol | 38.1 °C
GCATCGCGAAAGCGGCGC ((..(((....)))..)) | -21.2 kcal/mol | 57.3 °C
GCGTACGCGAAAGCGCGC (((..(((....)))))) | -16.8 kcal/mol | 58.5 °C
GCGTGGGCACGC ((((....)))) | -24.7 kcal/mol | 57.3 °C
GCACGGCGAAAGCCTCGC ((..(((....)))..)) | -16.5 kcal/mol | 42 °C
GCTTGGCGAAAGCGATGC ((.(.((....)).).)) | -14.3 kcal/mol | 45 °C
GCTCTAGGAAACTAGAGC (((((((....))))))) | -44.6 kcal/mol | 60.1 °C
GTTACGGGAAACTGTAAC (((((.(....).))))) | -32.7 kcal/mol | 45.6 °C
GTCGATCCGAAAGGAGAC (((..(((....)))))) | -22.7 kcal/mol | 40 °C
GCTTGGCGAAAGCTAGGC ((.(.((....)).).)) | -17 kcal/mol | 44.6 °C
GAATTCGGAAACGGATTC ((((.((....)).)))) | -36.2 kcal/mol | 45.4 °C
GATCGCCTCCGCGATC ((((((....)))))) | -44.6 kcal/mol | 63.9 °C
GGAGTTCCGAAAGGATCC (((..(((....)))))) | -12.8 kcal/mol | 31 °C
GATCGTTCTGACGATC ((((((....)))))) | -44.4 kcal/mol | 55.5 °C
GTATCCGAAAGGATATAC ((((((....)))..))) | -13.8 kcal/mol | 44.8 °C
GTGAGCGGAAACGTTCGC (.((.((....)).)).) | -27.8 kcal/mol | 43.9 °C
GGGGGTCGAAAGACGCCC (((.(((....))).))) | -21.5 kcal/mol | 68.7 °C
CGGTCGCGGAAACGCCCG (((..(((....)))))) | -20.9 kcal/mol | 47.1 °C
AAAGCGAAAGCTTT (((((....))))) | -15.5 kcal/mol | 63.4 °C

Sequence | folding enthalpy [1] | Tm [2]
GATCAGTTCCTGATC ((((((...)))))) | -42.9 kcal/mol | 50.9 °C
GTAGAGGGAAACCTCCAC ((.((((....)))).)) | -16.7 kcal/mol | 31.2 °C
GACCACGGAAACGTGACC (..((((....))))..) | -8.43 kcal/mol | 29.2 °C
GCATGCGGAAACGTATGC ((((.((....)).)))) | -41.4 kcal/mol | 56.1 °C
GGCAAGCGAAAGCTCGCC (((.(((....))).))) | -22.9 kcal/mol | 59.7 °C
GATCCGTGGACGGATC ((((((....)))))) | -41 kcal/mol | 62.9 °C
GGATACGGAAACGTATCC (((((((....))))))) | -40.9 kcal/mol | 64.2 °C
GTTGGCGCGAAAGCGAAC (((..(((....)))))) | -12.9 kcal/mol | 45.9 °C
GAATGGGGAAACCTATTC ((((.((....)).)))) | -31.6 kcal/mol | 37.9 °C
GATCTGGCTGCAGATC ((((((....)))))) | -36.3 kcal/mol | 50 °C
GGAAAGGGAAACCTTTTC (.(((((....))))).) | -24.3 kcal/mol | 37.6 °C
GACATAGGAAACCATGTC (((((.(....).))))) | -29.1 kcal/mol | 37.5 °C
GTAAGCACGAAAGTGTAC (((..(((....)))))) | -9.4 kcal/mol | 27.9 °C
GCGAATGCGAAAGCACGC (((..(((....)))))) | -18.9 kcal/mol | 52.3 °C
GATCCCAAAAGGGATC ((((((....)))))) | -27.9 kcal/mol | 59.3 °C
GCAATCGGAAACGGTTGC ((((.((....)).)))) | -43.8 kcal/mol | 55.8 °C
GATCTTCAGCAAGATC ((((((....)))))) | -24.6 kcal/mol | 38.9 °C
GATCCGAGAGCGGATC ((((((....)))))) | -38.3 kcal/mol | 54.6 °C
GTCACAGGAAACTGTGAC (((((((....))))))) | -42.3 kcal/mol | 66.8 °C
GCAACCGGAAACGGTTAC (.(((((....))))).) | -12.4 kcal/mol | 41.2 °C
GCAAAAGGAAACTTTCGC ((.((((....)))).)) | -20.5 kcal/mol | 31.8 °C
GAGATTGGAAACAATCTC (((((((....))))))) | -42.2 kcal/mol | 56.4 °C
GCTATCGAAAGATCTAGC ((((((....)))..))) | -11.8 kcal/mol | 26.1 °C
